In ChEMBL document CHEMBL1148402, “Anti-AIDS agents. 52. Synthesis and anti-HIV activity of hydroxymethyl (3'R,4'R)-3',4'-di-O-(S)-camphanoyl-(+)-cis-khellactone derivatives” (J Med Chem, 2004):

Assays:
[1] = system: Human immunodeficiency virus 1; assay: Concentration required to inhibit HIV-1 replication in acutely infected H9 lymphocytes by 50%; format: functional, organism-based
Summary of the method: (§1)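 H9 T-cells (3 × 10^5 cells/mL) in RPMI 1640 with 10% FCS at 37 °C, 5% CO2, infected with HIV-1 IIIB (125 TCID50). Medium replaced on days 1 and 4 post-infection. Supernatant p24 antigen capture read on day 6. EC50 is the concentration suppressing replication by 50%; TI = IC50/EC50. AZT run as positive control. Averages of at least two experiments.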

[2] = Therapeutic index (IC50/EC50) was determined; conditions: read-out: TI; summary of the method: as §1
H9 = assay: Concentration required to inhibit uninfected H9 cell growth by 50%; format: functional, cell-based; conditions: Homo sapiens
Summary of the method: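 Mock-infected H9 cells handled in parallel under the same conditions as the infection assay, without virus. Viability read by XTT on day 6. IC50 is the concentration toxic to 50% of mock-infected cells. Averages of at least two experiments.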

Rattus norvegicus [3] = assay: Half-life in male Sprague-Dawley rats following an intravenous bolus dose at 10-20 mg/kg; format: ADME, organism-based; conditions: in vivo
Summary of the method: (§2)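 Adult male Sprague–Dawley rats (approx. 250 g) dosed iv at 10-20 mg/kg and orally as a suspension at 25 mg/kg. Nine 0.4 mL blood samples taken over 8 h. Plasma levels measured by reversed-phase HPLC with UV (320 nm) and fluorescence (ex 320/em 380 nm) detection. Detection limit approx. 50 ng/mL (UV) and 10 ng/mL (fluorescence) from 0.10 mL plasma. Parameters from noncompartmental analysis; half-life from the terminal log-linear phase; N=3–4 rats.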

Rattus norvegicus [4] = assay: Bioavailability in rat (Sprague-Dawley) (male) (dose 10-20 mg/kg); format: ADME, organism-based; conditions: in vivo; summary of the method: as §2
Rattus norvegicus [5] = assay: Vss in male Sprague-Dawley rats following an intravenous bolus dose at 10-20 mg/kg; format: ADME, organism-based; conditions: in vivo; summary of the method: as §2
Rattus norvegicus [6] = assay: Clearance in male Sprague-Dawley rats following an intravenous bolus dose at 10-20 mg/kg; format: ADME, organism-based; conditions: in vivo
Rattus norvegicus [7] = assay: Volume distribution of compound in male Sprague-Dawley rats following an intravenous bolus dose at 10-20 mg/kg; format: ADME, organism-based; conditions: in vivo; summary of the method: as §2
[8] = Bioavailability in male Sprague-Dawley rats following an intravenous bolus dose at 10-20 mg/kg; format: ADME, organism-based; conditions: rat, in vivo; summary of the method: as §2

EC50 [1]	T1/2 (Rattus norvegicus [3])	F (Rattus norvegicus [4])	Vss (Rattus norvegicus [5])	Vd (Rattus norvegicus [7])	Structure (SMILES)	selectivity ratio [2]	IC50 (H9)	CL (Rattus norvegicus [6])	bioavailability [8]
111 nM	0.867 h	Not detected	3.89 L/kg	5.9 L/kg	Cc1cc(=O)oc2c3c(c(CO)cc12)OC(C)(C)[C@H](OC(=O)C12CCC(C)(C(=O)O1)C2(C)C)[C@@H]3OC(=O)C12CCC(C)(C(=O)O1)C2(C)C (stereo partly specified)	> 135	> 15000 nM	284 L/h/kg	–
156 nM	–	–	–	–	Cc1cc(=O)oc2c3c(c(CBr)cc12)OC(C)(C)[C@H](OC(=O)C12CCC(C)(C(=O)O1)C2(C)C)[C@@H]3OC(=O)C12CCC(C)(C(=O)O1)C2(C)C (stereo partly specified)	> 88	> 13700 nM	–	–
677 nM	–	–	–	–	CC1(C)Oc2ccc3cc(CN)c(=O)oc3c2[C@@H](OC(=O)C23CCC(C)(C(=O)O2)C3(C)C)[C@H]1OC(=O)C12CCC(C)(C(=O)O1)C2(C)C (stereo partly specified)	> 23	> 15400 nM	–	–
544 nM	–	–	–	–	CC(=O)OCc1cc2c(C)cc(=O)oc2c2c1OC(C)(C)[C@H](OC(=O)C13CCC(C)(C(=O)O1)C3(C)C)[C@@H]2OC(=O)C12CCC(C)(C(=O)O1)C2(C)C (stereo partly specified)	> 26	> 14100 nM	–	–
26 nM	–	–	–	–	CC(=O)OCc1c(C)c2ccc3c(c2oc1=O)[C@@H](OC(=O)C12CCC(C)(C(=O)O1)C2(C)C)[C@@H](OC(=O)C12CCC(C)(C(=O)O1)C2(C)C)C(C)(C)O3 (stereo partly specified)	567	14800 nM	–	–
1.5 nM	2.42 h	Not detected	10.1 L/kg	12 L/kg	Cc1cc(=O)oc2c3c(ccc12)OC(C)(C)[C@H](OC(=O)C12CCC(C)(C(=O)O1)C2(C)C)[C@@H]3OC(=O)C12CCC(C)(C(=O)O1)C2(C)C (stereo partly specified)	–	23600 nM	–	–

The next lines start with the compound.

Structure (SMILES)	EC50 [1]	T1/2 (Rattus norvegicus [3])	F (Rattus norvegicus [4])	Vss (Rattus norvegicus [5])	Vd (Rattus norvegicus [7])	selectivity ratio [2]	IC50 (H9)	CL (Rattus norvegicus [6])	bioavailability [8]
Cc1cc(=O)oc2c3c(c(CN)cc12)OC(C)(C)[C@H](OC(=O)C12CCC(C)(C(=O)O1)C2(C)C)[C@@H]3OC(=O)C12CCC(C)(C(=O)O1)C2(C)C (stereo partly specified)	148 nM	–	–	–	–	> 102	> 15000 nM	–	–
Cc1cn([C@H]2C[C@H](N=[N+]=[N-])[C@@H](CO)O2)c(=O)[nH]c1=O [ZIDOVUDINE]	187 nM	–	–	–	–	–	–	–	–
Cc1c(CBr)c(=O)oc2c3c(ccc12)OC(C)(C)[C@H](OC(=O)C12CCC(C)(C(=O)O1)C2(C)C)[C@@H]3OC(=O)C12CCC(C)(C(=O)O1)C2(C)C (stereo partly specified)	0.11 nM	–	–	–	–	> 190000	> 20900 nM	–	–
CC(=O)OCc1cc2ccc3c(c2oc1=O)[C@@H](OC(=O)C12CCC(C)(C(=O)O1)C2(C)C)[C@@H](OC(=O)C12CCC(C)(C(=O)O1)C2(C)C)C(C)(C)O3 (stereo partly specified)	17 nM	–	–	–	–	676	11600 nM	–	–
Cc1c(CO)c(=O)oc2c3c(ccc12)OC(C)(C)[C@H](OC(=O)C12CCC(C)(C(=O)O1)C2(C)C)[C@@H]3OC(=O)C12CCC(C)(C(=O)O1)C2(C)C (stereo partly specified)	4 nM	3.12 h	–	18.5 L/kg	22.9 L/kg	5800	24900 nM	284 L/h/kg	15%
CC1(C)Oc2ccc3ccc(=O)oc3c2[C@@H](OC(=O)C23CCC(C)(C(=O)O2)C3(C)C)[C@H]1OC(=O)C12CCC(C)(C(=O)O1)C2(C)C (stereo partly specified)	49 nM	–	–	–	–	> 328	> 16100 nM	–	–
CC1(C)Oc2ccc3cc(CBr)c(=O)oc3c2[C@@H](OC(=O)C23CCC(C)(C(=O)O2)C3(C)C)[C@H]1OC(=O)C12CCC(C)(C(=O)O1)C2(C)C (stereo partly specified)	59 nM	–	–	–	–	> 186	> 11100 nM	–	–
CCN(CC)Cc1cc2ccc3c(c2oc1=O)[C@@H](OC(=O)C12CCC(C)(C(=O)O1)C2(C)C)[C@@H](OC(=O)C12CCC(C)(C(=O)O1)C2(C)C)C(C)(C)O3 (stereo partly specified)	3670 nM	–	–	–	–	> 4	> 14100 nM	–	–
CC1(C)Oc2ccc3cc(CO)c(=O)oc3c2[C@@H](OC(=O)C23CCC(C)(C(=O)O2)C3(C)C)[C@H]1OC(=O)C12CCC(C)(C(=O)O1)C2(C)C (stereo partly specified)	29 nM	–	–	–	–	806	23000 nM	–	–
